{"data": "Measured values collected from several papers", "organism": "Streptococcus pneumoniae", "effect on": "microbial growth"}
{"SMILES": "CCCCCCCCCCCCCCCCCc1cc(O)cc(O)c1", "measurement": "IC50", "result": "> 200 µM"}
{"SMILES": "COc1ccc2cc1Oc1cc(ccc1OC)CCC(N[C@@H]1CCCc3ccccc31)CCCC2 (some centres unmarked)", "technique": "broth dilution", "measurement": "MIC", "result": "> 100 µg/mL"}
{"SMILES": "CN[C@@H]1[C@H](O)[C@H](NC)[C@H]2O[C@@]3(O)C(=O)C[C@@H](C)O[C@H]3O[C@@H]2[C@H]1O", "technique": "broth dilution", "strain": "DAW27", "measurement": "MIC", "result": "25 µg/mL"}
{"SMILES": "CCCCCCCCCCCCCCCC(=O)NS(=O)(=O)Oc1ccc(CCNC(=O)OC(C)(C)C)cc1", "technique": "broth dilution", "strain": "R6", "measurement": "MIC", "result": "50 µg/mL"}
{"SMILES": "C[C@H]1COCCN1c1nc(NCc2cccnc2C(F)(F)F)c2cccnc2n1", "technique": "broth dilution", "measurement": "MIC", "result": "32 to 64 µg/mL"}
{"SMILES": "CC(C)CCCCCCCCCCCCCCCc1cc(O)cc(O)c1", "measurement": "IC50", "result": "70 µM"}
{"SMILES": "CNC(=O)Oc1c2c(c(O)c3cc(CN4CCC4)ccc13)C(=O)C1=C(O)[C@]3(O)C(=O)C(C(N)=O)=C(O)[C@@H](N(C)C)[C@@H]3C[C@@H]1C2", "technique": "broth dilution", "strain": "ATCC49619", "measurement": "MIC", "result": "0.5 µg/mL"}
{"SMILES": "CN[C@H](CC(C)C)C(=O)N[C@H]1C(=O)N[C@@H](CC(N)=O)C(=O)N[C@H]2C(=O)N[C@H]3C(=O)N[C@H](C(=O)N[C@H](C(=O)O)c4cc(O)cc(O)c4-c4cc3ccc4O)[C@H](O)c3ccc(c(Cl)c3)Oc3cc2cc(c3O[C@@H]2O[C@H](CO)[C@@H](O)[C@H](O)[C@H]2O[C@H]2C[C@](C)(N)[C@H](O)[C@H](C)O2)Oc2ccc(cc2Cl)[C@H]1O", "measurement": "MIC", "result": "0.12 µg/mL"}
